Drawing on ChEMBL document CHEMBL4138275, “Taccalonolide Microtubule Stabilizers Generated Using Semisynthesis Define the Effects of Mono Acyloxy Moieties at C-7 or C-15 and Disubstitutions at C-7 and C-25” (J Nat Prod, 2018), this text covers Activity, MTD and IC50 for 1 compound.

Structures are written as SMILES. pIC50: −log10 of the molar value. Active and inactive are the calls of the source. No cut-off for these calls is given here.

For data set [1], the system named is NCI/ADR-RES. In words: Antitumor activity against human NCI/ADR-RES cells xenografted in athymic nude mouse assessed as reduction in tumor growth at 20 ug administered intratumorally on day day 0, 3, 6, 10 and 14 measured on day 0 post dose. The format is functional, cell-based. An outline of the steps:
(§1)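 NCI/ADR-RES tumor fragments implanted s.c. in the flanks of female athymic nude mice. Randomized at a mean tumor volume of 250 mm3 (range 100−465). Dosing was 20 μg in 200 μL of 10% EtOH/PBS by intratumoral injection on days 0, 3, 6, 10 and 14; vehicle and paclitaxel groups ran alongside. Caliper volume = L×W×H. Mice were euthanized at 1500 mm3. Two-way ANOVA with Tukey post hoc.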
(In general: In xenograft studies the graft and the host belong to different species.)

The test system of data set [2] is NCI/ADR-RES. In words: Antitumor activity against human NCI/ADR-RES cells xenografted in athymic nude mouse assessed as delay in tumor growth at 20 ug administered intratumorally on day 0, 3, 6, 10 and 14 measured up to 54 days starting from 5 days post last dose. The data set is classed as functional, cell-based. Put shortly: (§2)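 NCI/ADR-RES tumor fragments implanted s.c. in flanks of female athymic nude mice. At about 250 mm3 (100−465 mm3), mice were grouped (n = 7−9). Tumors were injected directly with 200 μL on days 0, 3, 6, 10 and 14: 20 μg in 10% EtOH/PBS, paclitaxel 40 μg in 1% Cremophor/EtOH in PBS, or vehicle. Volume = length × width × height by calipers.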

Data set [3] relates to NCI/ADR-RES. As to the kind of experiment: Antitumor activity against human NCI/ADR-RES cells xenografted in athymic nude mouse assessed as tumor volume at 20 ug administered intratumorally on day 0, 3, 6, 10 and 14 measured up to 45 days starting from 5 days post last dose. The format is functional. Put shortly:
as §2

Data set [4] in a line: Toxicity in ip dosed athymic nude mouse harboring tumor. The data set is classed as organism-based. The note with it: in vivo. An outline of the steps:
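Dose tolerance was assessed in tumor-bearing mice carrying drug-sensitive or drug-resistant xenografts, with compound given by ip injection. A cumulative maximal tolerated dose was determined.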

The subject of data set [5] is NCI/ADR-RES. As to the kind of experiment: Antitumor activity against human NCI/ADR-RES cells xenografted in athymic nude mouse administered via ip. The format is functional, cell-based.
For data set [6], the system named is NCI/ADR-RES. As to the kind of experiment: Antitumor activity against human NCI/ADR-RES cells xenografted in athymic nude mouse assessed as reduction in tumor growth at 20 ug administered intratumorally on day 0, 3, 6, 10 and 14 measured on day 10 post dose. The data set is classed as functional, cell-based. An outline of the steps: as §2
In data set [7] the test system is HeLa. As to the kind of experiment: Induction of microtubule stabilization in human HeLa cells assessed as bundling of interphase microtubule at 5 times IC50 after 18 hrs by indirect immunofluorescence assay. The format is cell-based. An outline of the steps: (§3)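 HeLa cells treated for 18 h at 5-fold each compound's own antiproliferative IC50, with EtOH as vehicle control. Mitotic and interphase microtubules stained by indirect immunofluorescence with a β-tubulin antibody and viewed by fluorescence microscopy.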

Another data set is filed under the species Sus scrofa. In words: Induction of porcine brain tubulin polymerization at 5 uM by turbidimetric method. An outline of the steps:
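Compound or vehicle (1% EtOH) added; samples prepared on ice, then warmed to 37 °C to start polymerization. Rate and extent followed turbidimetrically at 340 nm.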

The test system of data set [8] is HeLa. As to the kind of experiment: Induction of microtubule stabilization in human HeLa cells assessed as formation of multiple aberrant mitotic spindle at 5 times IC50 after 18 hrs by indirect immunofluorescence assay. The data set is classed as cell-based. Put shortly: as §3
For the next data set, the system named is Mus musculus. In words: Toxicity in athymic nude mouse xenografted with human NCI/ADR-RES cells assessed as weight loss at 20 ug administered intratumorally on day 0, 3, 6, 10 and 14 measured on day 10. The format is organism-based. The settings on record: in vivo, other. An outline of the steps: as §1
Data set [9] relates to NCI/ADR-RES. As to the kind of experiment: Antitumor activity against human NCI/ADR-RES cells xenografted in athymic nude mouse assessed as reduction in tumor growth at 20 ug administered intratumorally on day 0, 3, 6, 10 and 14 measured on day 12 to 14 post dose. The format is functional, cell-based. Put shortly: as §1
The subject of data set [10] is HeLa. In words: Antiproliferative activity against human HeLa cells after 48 hrs by sulforhodamine B assay. The data set is classed as functional, cell-based. An outline of the steps: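 HeLa cells (STR-validated) grown in BME with 10% FBS and gentamycin, seeded 2500/well, left to adhere overnight, then exposed to compounds for 48 h. Cell density read by sulforhodamine B staining. IC50 is the concentration giving 50% inhibition of cell density versus vehicle, fitted by nonlinear regression. Mean of 3 or 4 experiments, each in triplicate, ±SD.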
In general terms: In SRB staining, fixed cells bind dye roughly in proportion to their protein.

By pIC50 is commonly meant the IC50 on a negative log10 scale, so that one unit is a factor of ten. A lower pIC50 goes with a large IC50. In the case of `CC(=O)O[C@H]1[C@H]2[C@H]([C@@H]3[C@@H](OC(=O)CC(C)C)[C@@H]4[C@H]([C@H](C)[C@H]5O[C@]56OC(=O)[C@@](C)(O)[C@]46C)[C@@]3(C)[C@H]1OC(C)=O)[C@@H](O)C(=O)[C@H]1C[C@@H]3O[C@@H]3[C@H](OC(C)=O)[C@]21C`, the result with NCI/ADR-RES [1], in the data set on NCI/ADR-RES [2], with NCI/ADR-RES [6], in the data set on HeLa [7], in the data set filed under Sus scrofa and with HeLa [8] was Active. The result in the data set on NCI/ADR-RES [9] was Active. Moreover, the results for the Activity in the data set with NCI/ADR-RES [3] and in the data set on Mus musculus were below 1500 mm3 and “Non-Toxic”, respectively. Further, in data set [4], the MTD was below 10 mg/kg. The outcome with NCI/ADR-RES [5] was inactive. The compound further showed a pIC50 in the data set with HeLa [10] of 8.57.
